Measurements taken from ChEMBL document CHEMBL4613265, “Novel Human Neutral Sphingomyelinase 2 Inhibitors as Potential Therapeutics for Alzheimer's Disease” (J Med Chem, 2020).
Active and inactive are the calls of the source. The rule behind the calls is not given here.

Key:
[1] = target: T1, Sphingomyelin phosphodiesterase 3 (Homo sapiens, UniProt Q9NY59); experiment: Inhibition of human recombinant full-length nSMase expressed in HEK293 cells using sphingomyelin as substrate measured after 1 hr by alkaline phosphatase, choline oxidase and horseradish peroxidase dependent H2O2 detection-coupled amplex reagent based fluorescence assay
T1 sequence (Q9NY59 whole entry): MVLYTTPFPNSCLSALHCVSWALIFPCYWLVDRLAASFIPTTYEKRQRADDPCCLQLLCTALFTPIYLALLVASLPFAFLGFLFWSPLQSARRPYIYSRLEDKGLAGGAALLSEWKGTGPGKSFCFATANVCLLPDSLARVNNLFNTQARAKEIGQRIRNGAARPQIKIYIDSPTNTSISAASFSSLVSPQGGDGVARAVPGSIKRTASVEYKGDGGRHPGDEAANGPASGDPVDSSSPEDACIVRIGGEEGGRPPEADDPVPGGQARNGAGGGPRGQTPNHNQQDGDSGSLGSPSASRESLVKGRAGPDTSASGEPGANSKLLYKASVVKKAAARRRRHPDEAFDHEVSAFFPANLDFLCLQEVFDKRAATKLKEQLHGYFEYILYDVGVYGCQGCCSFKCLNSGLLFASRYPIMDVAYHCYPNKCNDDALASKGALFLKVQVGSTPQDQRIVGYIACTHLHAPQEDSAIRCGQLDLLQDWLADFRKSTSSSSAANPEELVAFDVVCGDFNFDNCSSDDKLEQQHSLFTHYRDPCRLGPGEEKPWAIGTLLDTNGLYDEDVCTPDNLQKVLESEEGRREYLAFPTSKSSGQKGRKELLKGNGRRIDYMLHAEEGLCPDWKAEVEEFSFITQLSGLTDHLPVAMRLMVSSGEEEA

[2] = Stability in mouse liver microsomes assessed as parent compound remaining at 1 uM measured after 60 mins in absence of NADPH by LC-MS/MS analysis; assay type: ADME, Microsome; settings: liver microsomes, read-out: Stability
Summary of the method: (§1)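 Cofactor-free control for cofactor-independent degradation. Mouse or human liver microsomes at 0.2 mg/mL, 1 μM compound (final), 100 mM potassium phosphate at pH 7.4, no NADPH regenerating system. Adding microsomes started the reaction; run in triplicate. Sampled at 60 min and quenched with three volumes of ice-cold acetonitrile spiked with internal standard.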

[3] = Stability in human liver microsomes assessed as parent compound remaining at 1 uM measured after 60 mins in absence of NADPH by LC-MS/MS analysis; assay type: ADME, Microsome; settings: liver microsomes, read-out: Stability; summary of the method: as §1
[4] = Stability in mouse liver microsomes assessed as CYP450-mediated metabolism by measuring parent compound remaining at 1 uM measured after 60 mins in presence of NADPH generating system by LC-MS/MS analysis; assay type: ADME; settings: 1 h
Summary of the method: (§2)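 Liver microsomes from mouse or human, 0.2 mg/mL, with 1 μM compound (final) in 100 mM potassium phosphate at pH 7.4. Adding microsomes started the reaction; triplicates. After 60 min, quenched with 3 volumes of ice-cold acetonitrile containing internal standard.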

[5] = Cmax in 5XFAD transgenic B6SJLF1/J mouse plasma at 10 mg/kg, ip by LC-MS/MS analysis; assay type: ADME, organism-based; design: dose 10 mg/kg, route intraperitoneal
Summary of the method: (§3)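 Hemizygous 5XFAD mice aged 11 months received one terminal ip dose of 10 mg/kg in NMP–Tween 80–saline (2.5:5:92.5 v/v/v). […] Extraction by acetonitrile protein precipitation with losartan as internal standard, then LC–MS/MS. Noncompartmental analysis: Cmax and Tmax observed; AUC to 6 h by log–linear trapezoidal rule.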

[6] = Cmax in 5XFAD transgenic B6SJLF1/J mouse brain at 10 mg/kg, ip by LC-MS/MS analysis; assay type: ADME, organism-based; design: dose 10 mg/kg, route intraperitoneal; summary of the method: as §3
[7] = Tmax in 5XFAD transgenic B6SJLF1/J mouse plasma at 10 mg/kg, ip by LC-MS/MS analysis; assay type: ADME, organism-based; summary of the method: as §3
[8] = Tmax in 5XFAD transgenic B6SJLF1/J mouse brain at 10 mg/kg, ip by LC-MS/MS analysis; assay type: ADME, organism-based; summary of the method: as §3
[9] = AUClast in 5XFAD transgenic B6SJLF1/J mouse plasma at 10 mg/kg, ip by LC-MS/MS analysis; assay type: ADME, organism-based; summary of the method: as §3
[10] = AUClast in 5XFAD transgenic B6SJLF1/J mouse brain at 10 mg/kg, ip by LC-MS/MS analysis; assay type: ADME, organism-based; summary of the method: as §3
[11] = target: Phosphatidylinositol 4-kinase beta (Homo sapiens, UniProt Q9UBF8); experiment: Inhibition of PI4K3beta (unknown origin)
Phosphatidylinositol 4-kinase beta, sequence (Q9UBF8 whole entry): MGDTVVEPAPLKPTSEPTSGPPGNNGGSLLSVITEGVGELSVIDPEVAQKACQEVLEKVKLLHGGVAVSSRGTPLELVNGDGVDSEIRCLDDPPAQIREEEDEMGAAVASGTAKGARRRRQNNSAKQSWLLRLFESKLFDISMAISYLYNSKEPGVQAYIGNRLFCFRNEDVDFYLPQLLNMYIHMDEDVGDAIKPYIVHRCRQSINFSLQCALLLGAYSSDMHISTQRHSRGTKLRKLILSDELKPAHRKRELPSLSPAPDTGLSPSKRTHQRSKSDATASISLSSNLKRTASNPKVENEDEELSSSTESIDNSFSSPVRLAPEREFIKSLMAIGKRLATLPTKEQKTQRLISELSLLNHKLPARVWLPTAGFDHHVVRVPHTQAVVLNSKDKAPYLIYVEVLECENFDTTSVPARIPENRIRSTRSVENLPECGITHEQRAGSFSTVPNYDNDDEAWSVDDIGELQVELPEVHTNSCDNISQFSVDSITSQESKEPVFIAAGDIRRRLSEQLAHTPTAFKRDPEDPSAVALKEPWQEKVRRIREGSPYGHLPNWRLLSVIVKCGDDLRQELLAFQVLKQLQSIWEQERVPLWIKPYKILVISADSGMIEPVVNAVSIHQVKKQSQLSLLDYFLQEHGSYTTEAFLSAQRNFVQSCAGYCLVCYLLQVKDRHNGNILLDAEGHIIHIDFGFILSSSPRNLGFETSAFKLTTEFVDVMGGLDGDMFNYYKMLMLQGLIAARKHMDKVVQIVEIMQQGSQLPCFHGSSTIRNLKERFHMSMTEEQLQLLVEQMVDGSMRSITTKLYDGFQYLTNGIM

[12] = target: Phosphatidylinositol 4-kinase alpha (Homo sapiens) (UniProt P42356); experiment: Inhibition of PI4K3alpha (unknown origin)
Phosphatidylinositol 4-kinase alpha (Homo sapiens), sequence (P42356 whole entry, looked up): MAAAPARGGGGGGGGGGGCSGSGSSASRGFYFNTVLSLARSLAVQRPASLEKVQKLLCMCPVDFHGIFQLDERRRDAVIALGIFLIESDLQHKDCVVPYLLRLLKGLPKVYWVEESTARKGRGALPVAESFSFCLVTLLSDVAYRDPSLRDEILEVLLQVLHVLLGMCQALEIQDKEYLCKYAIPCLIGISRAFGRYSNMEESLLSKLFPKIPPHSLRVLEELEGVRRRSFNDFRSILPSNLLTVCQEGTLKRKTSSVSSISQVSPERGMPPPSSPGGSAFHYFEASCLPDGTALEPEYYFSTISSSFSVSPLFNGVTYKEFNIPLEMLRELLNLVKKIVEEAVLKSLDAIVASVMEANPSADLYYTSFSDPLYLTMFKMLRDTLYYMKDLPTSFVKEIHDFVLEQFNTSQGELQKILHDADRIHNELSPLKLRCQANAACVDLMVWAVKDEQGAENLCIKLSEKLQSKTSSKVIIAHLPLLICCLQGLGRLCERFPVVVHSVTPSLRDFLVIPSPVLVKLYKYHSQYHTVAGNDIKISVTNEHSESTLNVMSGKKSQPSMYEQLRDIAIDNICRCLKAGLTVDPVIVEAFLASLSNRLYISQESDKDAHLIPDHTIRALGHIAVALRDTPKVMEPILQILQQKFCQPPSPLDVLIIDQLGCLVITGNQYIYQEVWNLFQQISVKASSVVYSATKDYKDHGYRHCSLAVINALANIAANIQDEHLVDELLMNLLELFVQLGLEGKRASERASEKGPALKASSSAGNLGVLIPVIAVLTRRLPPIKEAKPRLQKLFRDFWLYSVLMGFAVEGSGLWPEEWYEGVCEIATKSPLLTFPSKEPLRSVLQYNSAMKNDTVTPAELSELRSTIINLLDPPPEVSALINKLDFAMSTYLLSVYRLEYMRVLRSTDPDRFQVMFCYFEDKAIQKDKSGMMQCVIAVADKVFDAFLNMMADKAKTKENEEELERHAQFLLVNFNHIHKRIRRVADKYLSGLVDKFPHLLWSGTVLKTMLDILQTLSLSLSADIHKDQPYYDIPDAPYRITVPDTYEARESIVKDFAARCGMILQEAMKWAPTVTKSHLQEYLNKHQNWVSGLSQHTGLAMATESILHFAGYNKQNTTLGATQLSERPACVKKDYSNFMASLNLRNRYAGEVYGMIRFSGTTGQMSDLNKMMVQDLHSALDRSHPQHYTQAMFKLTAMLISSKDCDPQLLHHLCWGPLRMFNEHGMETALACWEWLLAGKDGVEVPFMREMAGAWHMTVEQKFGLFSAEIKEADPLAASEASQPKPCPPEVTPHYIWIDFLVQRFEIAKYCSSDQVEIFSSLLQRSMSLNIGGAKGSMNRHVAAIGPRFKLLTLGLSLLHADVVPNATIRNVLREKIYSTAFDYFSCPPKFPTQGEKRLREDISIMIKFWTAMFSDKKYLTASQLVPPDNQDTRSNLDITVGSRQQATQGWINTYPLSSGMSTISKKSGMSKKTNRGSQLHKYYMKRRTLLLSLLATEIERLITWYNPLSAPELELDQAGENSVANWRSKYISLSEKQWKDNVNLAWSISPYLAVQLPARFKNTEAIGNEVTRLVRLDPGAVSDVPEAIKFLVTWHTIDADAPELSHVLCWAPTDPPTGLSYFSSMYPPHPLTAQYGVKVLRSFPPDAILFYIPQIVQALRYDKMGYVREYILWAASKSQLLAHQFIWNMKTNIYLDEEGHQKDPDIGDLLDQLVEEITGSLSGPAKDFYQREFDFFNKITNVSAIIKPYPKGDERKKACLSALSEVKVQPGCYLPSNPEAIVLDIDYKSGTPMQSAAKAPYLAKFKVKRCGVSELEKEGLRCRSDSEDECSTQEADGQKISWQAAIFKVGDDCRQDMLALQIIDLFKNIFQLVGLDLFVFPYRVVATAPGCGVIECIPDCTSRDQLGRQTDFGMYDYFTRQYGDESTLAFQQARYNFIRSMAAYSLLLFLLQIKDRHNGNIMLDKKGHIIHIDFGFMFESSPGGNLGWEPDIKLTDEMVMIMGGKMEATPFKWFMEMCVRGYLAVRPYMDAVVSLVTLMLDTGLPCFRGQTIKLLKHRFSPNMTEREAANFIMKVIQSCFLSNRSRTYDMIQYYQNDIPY

Mus musculus [13] = experiment: Suppression of cognitive dysfunction in 5XFAD transgenic B6SJLF1/J mouse model of Alzheimer's disease assessed as body weight gain at 10 mg/kg, ip administered daily for 5 months measured during compound dosing; assay type: functional, organism-based
Summary of the method: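 Male and female hemizygous 5XFAD and WT littermates were dosed from age 3 months with 10 mg/kg ip daily or vehicle (5% DMSO, 5% Tween 80, 90% PBS), n = 13–16. Body weight was followed to study day 150 (8 months). Groups were compared by two-way ANOVA.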

Mus musculus [14] = experiment: Suppression of cognitive dysfunction in 5XFAD transgenic B6SJLF1/J mouse model of Alzheimer's disease assessed as increase in freezing behavior response to 1000 Hz tone conditioned stimulus at 10 mg/kg, ip administered daily for 5 months measured during 120 secs of testing by contextual fear conditioning assay; assay type: functional, organism-based
Summary of the method: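 Dosed daily ip at 10 mg/kg (vehicle 5% DMSO/5% Tween 80/90% PBS) from 3 months, n = 13–16, then tested at 8 months. Day 1: 240 s in chamber with two pairings of a 30 s 1000 Hz tone and a 2 s 0.5 mA footshock, at 120 and 180 s. Day 2: contextual test, 300 s in same chamber. Day 3: novel box for 240 s with tone during last 120 s. Read-out: freezing.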

Cytochrome P450 [15] = experiment: Drug metabolism in human liver microsomes assessed as CYP450-mediated O-demethylated metabolite formation at 1 uM measured after 60 mins in presence of NADPH generating system by LC-MS/MS analysis; assay type: ADME; settings: 1 h
[16] = Drug metabolism in mouse liver microsomes assessed as CYP450-mediated O-dealkylation at 1 uM measured after 60 mins in presence of NADPH generating system by LC-MS/MS analysis; assay type: ADME; settings: 1 h
Summary of the method: (§4)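 Mouse or human liver microsomes at 0.2 mg/mL, compound at 1 μM final. Controls run without cofactors. Quenched at 60 min with cold acetonitrile containing internal standard; read as % remaining.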

Cytochrome P450 [17] = experiment: Drug metabolism in human liver microsomes assessed as CYP450-mediated O-dealkylation at 1 uM measured after 60 mins in presence of NADPH generating system by LC-MS/MS analysis; assay type: ADME; settings: 1 h; summary of the method: as §4
HepG2 = experiment: Cytotoxicity against human HepG2 cells by XTT assay; assay type: cell-based
HL-60 = experiment: Cytotoxicity against human HL60 cells by XTT assay; assay type: cell-based
HeLa S3 = experiment: Cytotoxicity against human HeLaS3 cells by XTT assay; assay type: cell-based
CCRF-CEM = experiment: Cytotoxicity against human CCRF-CEM cells by XTT assay; assay type: cell-based
Cytochrome P450 [18] = experiment: Stability in human liver microsomes assessed as CYP450-mediated metabolism by measuring parent compound remaining at 1 uM measured after 60 mins in presence of NADPH generating system by LC-MS/MS analysis; assay type: ADME; settings: 1 h; summary of the method: as §2

Structure (SMILES): COc1ccc(-c2scc3c(N4CC[C@@H](NC(C)=O)C4)nc(C)nc23)cc1OC
- IC50 [1]: > 100 µM
- remaining at 1 h, 1 µM [2]: > 95%
- remaining at 1 h, 1 µM [3]: > 95%

Structure (SMILES): COc1ccc(-n2c(C)nc3c(N4CC[C@@H](NC(C)=O)C4)nc(C)nc32)cc1OC
- IC50 [1]: > 100 µM
- Parent compound remaining [4]: 104%
- remaining at 1 h, 1 µM [2]: > 95%
- remaining at 1 h, 1 µM [3]: > 95%

Structure (SMILES): COc1ccc(-c2c(C)nc3c(N4CC[C@@H](NC(=O)Oc5ccccc5)C4)cc(C)nn23)cc1OC
- Cmax [5]: 7.7 µM
- Cmax [6]: 3.89 µM
- Tmax [7]: 15 min
- Tmax [8]: 30 min
- AUC(0-t) [9]: 22.1 µM·h
- AUC(0-t) [10]: 13 µM·h
- IC50 [11]: > 10 µM
- inhibition [12]: inactive
- Activity (Mus musculus [13]): Active
- Activity (Mus musculus [14]): Active
- Drug metabolism (Cytochrome P450 [15]): Metabolite_Detected
- Drug metabolism [16]: Metabolite_Detected
- Drug metabolism (Cytochrome P450 [17]): Metabolite_Detected
- Activity (HepG2): Non-Toxic
- Activity (HL-60): Non-Toxic
- Activity (HeLa S3): Non-Toxic
- Activity (CCRF-CEM): Non-Toxic

Structure (SMILES): COc1ccc(-c2c(C)nc3c(N4CC[C@@H](NS(=O)(=O)c5ccc(C)cc5)C4)cc(C)nn23)cc1OC
- Parent compound remaining [4]: 2%
- Stability (Cytochrome P450 [18]): 29%
- remaining at 1 h, 1 µM [2]: > 95%
- remaining at 1 h, 1 µM [3]: > 95%

Structure (SMILES): COc1ccc(-c2c(C)nc3c(N4CC[C@@H](NC(C)=O)C4)cc(C)nn23)cc1OC
- remaining at 1 h, 1 µM [2]: > 95%
- remaining at 1 h, 1 µM [3]: > 95%
- IC50 [11]: > 10 µM
- inhibition [12]: inactive
- Activity (HepG2): Non-Toxic
- Activity (HL-60): Non-Toxic
- Activity (HeLa S3): Non-Toxic
- Activity (CCRF-CEM): Non-Toxic

Structure (SMILES): COc1ccc(-c2c(C)nc3c(N4CC[C@@H](SC(C)=O)C4)cc(C)nn23)cc1OC
- Parent compound remaining [4]: 8%
- Stability (Cytochrome P450 [18]): 11%
- remaining at 1 h, 1 µM [2]: > 95%
- remaining at 1 h, 1 µM [3]: > 95%

Structure (SMILES): COc1ccc(-c2c(C)nc3c(N4CC[C@@H](NS(=O)(=O)c5ccc(Cl)cc5)C4)cc(C)nn23)cc1OC
- Parent compound remaining [4]: 7%
- Stability (Cytochrome P450 [18]): 32%
- remaining at 1 h, 1 µM [2]: > 95%
- remaining at 1 h, 1 µM [3]: > 95%

Structure (SMILES): COc1ccc(-c2c(C)nc3c(N4CCCC4)cc(C)nn23)cc1OC
- Parent compound remaining [4]: 1%
- Stability (Cytochrome P450 [18]): 58%
- remaining at 1 h, 1 µM [2]: > 95%
- remaining at 1 h, 1 µM [3]: > 95%

Structure (SMILES): COc1ccc(-c2c(C)oc3c(N4CC[C@@H](NC(C)=O)C4)cc(C)nc23)cc1OC
- IC50 [1]: > 100 µM
- remaining at 1 h, 1 µM [2]: > 95%
- remaining at 1 h, 1 µM [3]: > 95%

Structure (SMILES): COc1ccc(-c2c(C)nc3c(N4CC[C@@H](NS(=O)(=O)C5CC5)C4)cc(C)nn23)cc1OC
- Parent compound remaining [4]: 95%
- Stability (Cytochrome P450 [18]): 111%
- remaining at 1 h, 1 µM [2]: > 95%
- remaining at 1 h, 1 µM [3]: > 95%

Structure (SMILES): COc1ccc(-c2c(C)nc3c(N4CC[C@H](NC(C)=O)C4)cc(C)nn23)cc1OC
- IC50 [11]: > 10 µM
- inhibition [12]: inactive
- Activity (HepG2): Non-Toxic
- Activity (HL-60): Non-Toxic
- Activity (HeLa S3): Non-Toxic
- Activity (CCRF-CEM): Non-Toxic

Structure (SMILES): COc1ccc(-c2c(C)nc3c(NCCNC(C)=O)cc(C)nn23)cc1OC
- IC50 [1]: > 10 µM
- inhibition [12]: inactive
- Activity (HepG2): Non-Toxic
- Activity (HL-60): Non-Toxic
- Activity (HeLa S3): Non-Toxic
- Activity (CCRF-CEM): Non-Toxic

Structure (SMILES): CC(=O)N[C@@H]1CCN(c2cc(C)nn3c(-c4cccs4)c(C)nc23)C1
- Parent compound remaining [4]: 28%
- Stability (Cytochrome P450 [18]): 50%
- remaining at 1 h, 1 µM [2]: > 95%
- remaining at 1 h, 1 µM [3]: > 95%

Structure (SMILES): CC(=O)N[C@@H]1CCN(c2cc(C)nn3c(-c4ccc(OC(F)(F)F)cc4)c(C)nc23)C1
- Parent compound remaining [4]: 72%
- Stability (Cytochrome P450 [18]): 114%
- remaining at 1 h, 1 µM [2]: > 95%
- remaining at 1 h, 1 µM [3]: > 95%
